Experiments:
[1] = biological target: Epidermal growth factor receptor (Homo sapiens, UniProt P00533); test: Inhibition of EGF-stimulated EGFR tyrosine kinase activity using plasma membrane vesicles shed from cultured human A431 carcinoma cells; assay type: functional, cell-based, A-431
Outline: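 EGFR source: A431 shed membrane vesicles, solubilized in 4% Triton X-100/10% glycerol, 10 μg total protein per reaction. Final buffer: 20 mM HEPES pH 7.4, 15 mM MgCl₂, 4 mM MnCl₂, 0.02% BSA, 5 μM ATP with [γ-³²P]ATP, Glu:Ala:Tyr (6:3:1) copolymer substrate, 250 ng EGF. Run 10 min at room temperature, stopped with cold TCA/pyrophosphate. Filter-bound ³²P counted. IC50 is 50% reduction of incorporation. Autophosphorylation controls included.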

Swiss 3T3 (Mus musculus) = test: Inhibition of Swiss 3T3 mouse fibroblast proliferation

Sequence of Epidermal growth factor receptor (P00533 whole entry): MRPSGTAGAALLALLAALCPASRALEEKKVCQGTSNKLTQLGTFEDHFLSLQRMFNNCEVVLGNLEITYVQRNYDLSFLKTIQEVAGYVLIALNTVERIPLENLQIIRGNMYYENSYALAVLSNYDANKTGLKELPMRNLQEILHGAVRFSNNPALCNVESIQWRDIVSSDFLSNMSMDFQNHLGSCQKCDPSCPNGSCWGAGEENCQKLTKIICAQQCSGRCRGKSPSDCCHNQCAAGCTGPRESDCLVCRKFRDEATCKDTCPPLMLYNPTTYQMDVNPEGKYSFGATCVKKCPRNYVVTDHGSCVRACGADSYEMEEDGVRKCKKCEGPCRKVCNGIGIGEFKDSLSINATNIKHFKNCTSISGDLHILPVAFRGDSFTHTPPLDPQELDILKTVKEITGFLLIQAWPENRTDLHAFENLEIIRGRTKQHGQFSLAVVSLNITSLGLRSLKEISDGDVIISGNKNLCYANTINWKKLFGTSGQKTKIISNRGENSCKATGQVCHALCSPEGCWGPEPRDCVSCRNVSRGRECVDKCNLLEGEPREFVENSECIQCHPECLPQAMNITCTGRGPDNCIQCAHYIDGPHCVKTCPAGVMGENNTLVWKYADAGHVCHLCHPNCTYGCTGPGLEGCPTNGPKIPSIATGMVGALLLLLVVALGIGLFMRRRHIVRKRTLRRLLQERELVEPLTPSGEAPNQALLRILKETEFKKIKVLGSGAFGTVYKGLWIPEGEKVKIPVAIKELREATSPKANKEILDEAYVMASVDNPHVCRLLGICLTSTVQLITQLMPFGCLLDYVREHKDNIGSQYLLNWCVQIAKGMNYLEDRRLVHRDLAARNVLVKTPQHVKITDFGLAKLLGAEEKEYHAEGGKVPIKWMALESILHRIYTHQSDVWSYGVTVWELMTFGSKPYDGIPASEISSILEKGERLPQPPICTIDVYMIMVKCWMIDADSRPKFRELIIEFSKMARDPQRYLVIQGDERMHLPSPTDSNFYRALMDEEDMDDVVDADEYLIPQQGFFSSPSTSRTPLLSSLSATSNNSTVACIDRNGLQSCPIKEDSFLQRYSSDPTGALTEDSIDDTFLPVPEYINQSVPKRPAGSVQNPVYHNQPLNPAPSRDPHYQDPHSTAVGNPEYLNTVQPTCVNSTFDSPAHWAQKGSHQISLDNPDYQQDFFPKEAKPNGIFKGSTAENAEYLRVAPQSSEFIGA

| IC50 [1] [µM] | Compound | IC50 (Swiss 3T3 (Mus musculus)) [µM] |
| --- | --- | --- |
| 1.62 | O=C(O)CCC1C(S)=Nc2ccccc21 (centres undefined) | 64 |
| > 100 | COC(=O)CCN1C(=S)C(CCC(=O)OC)(CCC(=O)OC)c2ccccc21 | – |
| > 100 | COC(=O)CCC1C(S)=Nc2ccccc21 (centres undefined) | 16 |
| 6.7 | CN1C(=S)C(CCC(=O)O)c2ccccc21 (centres undefined) | – |
| > 100 | COC(=O)CCC1C(=S)N(C)c2ccccc21 (centres undefined) | – |
| > 100 | COC(=O)Cc1c(Sc2c(CC(=O)OC)c3ccccc3n2C)n(C)c2ccccc12 | – |
| 100 | COC(=O)CC1C(=S)Nc2ccccc21 (centres undefined) | – |
| > 100 | COC(=O)CCC1(CCC(=O)OC)C(=S)Nc2ccccc21 | – |
| > 100 | COC(=O)CCCC1C(=S)Nc2ccccc21 (centres undefined) | – |
| > 100 | COC(=O)CCc1c(SSc2c(CCC(=O)OC)c3ccccc3n2C)n(C)c2ccccc12 | 5.2 |
| > 100 | CN1C(=S)C(CC(=O)O)c2ccccc21 (centres undefined) | – |
| > 100 | COC(=O)CCCc1c(SSc2c(CCCC(=O)OC)c3ccccc3n2C)n(C)c2ccccc12 | 1.8 |
| 10.2 | O=C(O)Cc1c(SSc2[nH]c3ccccc3c2CC(=O)O)[nH]c2ccccc12 | > 50 |
| > 100 | COC(=O)CCCc1c(SSc2[nH]c3ccccc3c2CCCC(=O)OC)[nH]c2ccccc12 | – |
| 35 | COC(=O)Cc1c(SSSc2[nH]c3ccccc3c2CC(=O)OC)[nH]c2ccccc12 | 1 |
| 4.2 | O=C(O)CCc1c(SSc2[nH]c3ccccc3c2CCC(=O)O)[nH]c2ccccc12 | 59 |
| 21 | COC(=O)CCc1c(SSc2[nH]c3ccccc3c2CCC(=O)OC)[nH]c2ccccc12 | 7.4 |
| – | O=C(O)Cc1c(SSSc2[nH]c3ccccc3c2CC(=O)O)[nH]c2ccccc12 | 8 |
| > 100 | COC(=O)CC1C(=S)N(C)c2ccccc21 (centres undefined) | – |
| 1.5 | Cc1cccc2c(CCC(=O)O)c(SSc3[nH]c4c(C)cccc4c3CCC(=O)O)[nH]c12 | – |
| > 100 | O=C(O)CCC1(CCC(=O)O)C(=S)Nc2ccccc21 | – |
| > 100 | CN1C(=S)C(CCCC(=O)O)c2ccccc21 (centres undefined) | – |
| – | Cc1ccc2[nH]c(SSc3[nH]c4ccc(C)cc4c3CCC(=O)O)c(CCC(=O)O)c2c1 | > 50 |
| 33 | COC(=O)Cc1c(SSc2c(CC(=O)OC)c3ccccc3n2C)n(C)c2ccccc12 | – |
| – | COC(=O)Cc1c(SSc2[nH]c3ccccc3c2CC(=O)OC)[nH]c2ccccc12 | 2.3 |
| 53 | Cn1c(SSc2c(CC(=O)O)c3ccccc3n2C)c(CC(=O)O)c2ccccc21 | 36 |
| 3.1 | Cn1c(SSc2c(CCC(=O)O)c3ccccc3n2C)c(CCC(=O)O)c2ccccc21 | – |
| > 100 | COC(=O)CCCC1C(=S)N(C)c2ccccc21 (centres undefined) | – |
| 6.7 | O=C(O)CCCC1C(=S)Nc2ccccc21 (centres undefined) | – |
| 2 | O=CN/C=C/c1cc(O)ccc1O [ERBSTATIN] | – |
